Series [1] deals with UMUC3. The experiment in a line: Photodynamic antitumor activity against human UMUC3 cells xenografted in SCID mouse assessed as tumor retention at 0.47 micromol/kg, iv pretreated with compound followed by light irradiation at a dose of 135 J/cm2 and 75 mW/cm2 measured at day 60 post dose relative to control. The class given is functional. As to conditions: dose 0.47 µmol/kg; time 60 day; call rule not given here. In a few lines: (§1)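 UMUC3-bearing female SCID mice given iv PS in 1% Tween80/5% dextrose. Mice restrained and tumors irradiated at 665 nm, 135 J/cm² over 30 min at 75 mW/cm², at the time of maximal tumor uptake. Tumor regrowth measured daily for 60 days; mice euthanized above 400 mm³. Cure plotted as survival curves and compared by log-rank (Mantel-Cox) test.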

The nature of series [2]: Drug uptake in human HN-166 cells assessed as increase in drug retention retention at 3 uM in medium with 10% FBS incubated for 5 hrs followed by 40 hrs chase period by inverted fluorescence microscopic analysis. The class given is ADME, cell-based. As to conditions: hn-166, 5 h. In a few lines:
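Five-day co-cultures of HN-143 tumor epithelial cells and HN-166 tumor fibroblasts, both primary head & neck tumor cultures grown on collagen-1 under selective media. PS in 10% FBS medium for 5 h, then 40 h chase without PS. Phase-contrast and fluorescence images taken at 100X with 500 ms exposure; signal normalized to recording time and cell number.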

Series [3] has as its system FaDu. Kind of series: Photosensitizing activity in human FaDu cells assessed as reduction in cell viability pretreated with compound for 24 hrs followed by light irradiation at 1 J/cm2 and measured after 48 hrs by MTT assay. The class given is functional, cell-based. The following applies: light or radiation study. In a few lines:
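Cells seeded at 0.01–0.05 x 10⁶ cells/ml; PS added 24 h after plating, top dose 1600 nM with 2-fold serial dilutions. Plates given 0 or 1 J/cm² light. MTT added 48 h later, formazan dissolved in DMSO, absorbance at 570 nm; IC50 from curve fitting.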
(Tetrazolium assays rely on reduction of a dye to a coloured formazan, in cell work by metabolically active cells.)

In series [4] the test system is FaDu. Kind of series: Photodynamic antitumor activity against human FaDu cels xenografted in SCID mouse assessed as cure rate at 0.47 micromol/kg, iv pretreated with compound followed by light irradiation at a dose of 135 J/cm2 and 75 mW/cm2 and measured at 24 hrs post dose relative to control. The class given is functional. As to conditions: dose 0.47 µmol/kg. In a few lines: (§2)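 FaDu-bearing female SCID mice (5 per group per experiment) given iv PS at 0.47, 0.25 or 0.125 μmol/kg in Tween80/dextrose. Tumors irradiated 24 h post-injection at 665 nm, 135 J/cm², 75 mW/cm². Tumor growth measured daily for 60 days, with euthanasia above 400 mm³. Cure taken as tumor-free at day 60; survival analysed by log-rank test.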

The test system of series [5] is FaDu. Kind of series: Photodynamic antitumor activity against human FaDu cells xenografted in SCID mouse assessed as cure rate at 0.125 micromol/kg, iv pretreated with compound followed by light irradiation at a dose of 135 J/cm2 and 75 mW/cm2 measured for 60 days post dose relative to control. As to conditions: dose 0.125 µmol/kg; time 60 day. In kind it is functional. The gist of the method:
as §2
(Xenograft models place foreign cells or tissue in a host animal.)

For series [6], the system named is FaDu. Kind of series: Photodynamic antitumor activity against human FaDu cells xenografted in SCID mouse assessed as cure rate at 0.25 micromol/kg, iv pretreated with compound followed by light irradiation at a dose of 135 J/cm2 and 75 mW/cm2 measured after 60 days post dose relative to control. In kind it is functional. As to conditions: dose 0.25 µmol/kg; time 60 day. In a few lines: as §2

Series [7] is described as follows: Drug uptake in human CFSE-stained HN-121 cells assessed as increase in drug retention at 1.6 uM in medium with 10% FBS followed by 48 hrs chase period by inverted fluorescence microscopic analysis. The class given is ADME, cell-based. As to conditions: hn-121, 48 h.
Series [8] deals with UMUC3. Kind of series: Photodynamic antitumor activity against human UMUC3 cells xenografted in SCID mouse assessed as tumor retention at 0.25 micromol/kg, iv pretreated with compound followed by light irradiation at a dose of 135 J/cm2 and 75 mW/cm2 measured at day 60 post dose relative to control. As to conditions: dose 0.25 µmol/kg; time 60 day. The class given is functional. In a few lines: as §1

The nature of series [9]: Drug uptake in human FaDu clone 49 cells assessed as increase in drug retention at 1.6 uM in RPMI medium with 10% FBS followed by 48 hrs chase period by inverted fluorescence microscopic analysis.
A short description of series [10]: Drug uptake in liver of iv dosed SCID mouse xenografted with UMUC3 cells by fluorescence imaging analysis. The following applies: in vivo.
Series [11] in a line: Drug uptake in tumor of iv dosed SCID mouse xenografted with UMUC3 cells by fluorescence imaging analysis. As to conditions: in vivo.
The subject of the next series is HN-85-1-3. The experiment in a line: Photodynamic therapy in human HN-85-1-3 cells assessed as degradation of EGFR treated with compound followed by diode laser irradiation at 3 J/cm2 by immunoblot analysis. In kind it is functional, cell-based. The gist of the method:
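Primary HN-85-1-3 tumor epithelial cells loaded with graded PS doses; uptake quantified by fluorescence before light. Dishes irradiated at 37°C with 665 nm diode laser, 6 mW/cm², 3 J/cm² total. Cells lysed in RIPA immediately after light; STAT3 crosslinking and EGFR analysed by SDS-PAGE immunoblot.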

Series [12] is described as follows: Drug uptake in liver of iv dosed SCID mouse xenografted with human UMUC3 cells by fluorescence imaging analysis. The following applies: in vivo. In kind it is ADME, organism-based.
A short description of series [13]: Drug uptake in tumor of SCID mouse xenografted with human UMUC3 cells at 0.25 micromol/kg, iv pretreated with compound followed by light irradiation at a dose of 135 J/cm2 and 75 mW/cm2 measured after 2 to 8 hrs by IVIS analysis. In kind it is ADME, organism-based, Neoplasm. The following applies: in vivo, time 2-8 hrs, dose 0.25 µmol/kg. In a few lines: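 Female SCID mice with UMUC3 flank/shoulder tumors, 3 per group. PS in 1% Tween80/5% dextrose given iv at 0.47, 0.25 or 0.125 μmol/kg. Whole-body fluorescence imaging by IVIS at several times after injection; average radiant efficiency measured in tumor, liver and skin.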

Series [14] can be described thus: Drug uptake in skin of iv dosed SCID mouse xenografted with human UMUC3 cells by fluorescence imaging analysis. As to conditions: in vivo. The class given is ADME, organism-based, Skin of body.

The term IC50 denotes the midpoint of a concentration-inhibition curve. Turning to `CCC1=C(C)c2cc3[nH]c(cc4nc(c5c6[nH]c(cc1n2)c(C)c6C(=O)C5)[C@@H](CCC(=O)OC)[C@@H]4C)c(C)c3C(C)OCc1cccc(C#Cc2cccc(Nc3ncnc4cc(OCCOC)c(OCCOC)cc34)c2)c1` (stereo not given in full), the Activity in the series on UMUC3 [1] is 74%; in the series on FaDu [4], 92%; in the series on FaDu [5], 0%; in the series with FaDu [6], 80%; with UMUC3 [8], 50%; in the series on HN-85-1-3, “Dose-dependent effect”. Moreover, the Drug uptake result in series [2], in [7], in series [9], in series [10], in series [11] and in series [12] was “Active” each time. Further, the Drug uptake entry in series [13] and in series [14] was “Active” throughout. The IC50 in the series with FaDu [3] was determined as 35.5 nM.

Source of the values: ChEMBL document CHEMBL4732136, “Synthesis, Tumor Specificity, and Photosensitizing Efficacy of Erlotinib-Conjugated Chlorins and Bacteriochlorins: Identification of a Highly Effective Candidate for Photodynamic Therapy of Cancer” (J Med Chem, 2021).
